# Laboratory results as given in ChEMBL document CHEMBL1914401, “Aminothiazoles as γ-secretase modulators” (Bioorg Med Chem Lett, 2011).
# pEC50, pIC50: −log10 of the molar value. Calls of active or inactive are those of the source. No cut-off for these calls is given here.
# Legend:
# Gamma-secretase [1] = assay: Inhibition of gamma secretase in human H4 cells overexpressing human APP assessed as reduction in amyloid beta-42 secretion after 22 hrs; type: cell-based
# How it was run: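 Human neuroglioma H4 cells overexpressing human APP were seeded at 30,000 cells/well in IMDM with 10% FCS and […] hygromycin B, then held 2 h at 37 °C, 5% CO2. Test agents were given as a ten-point 1:1 serial dilution in IMDM without FCS, with final Me2SO 0.4%, for 22 h. Secreted Aβ42 in the supernatant was measured by bead ECL sandwich (biotin-6E10 capture, ruthenylated BAP15 detection, 3 h RT). IC50 was taken from the dose-response curve.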
# Cytochrome P450 2D6 = Cytochrome P450 2D6 (Homo sapiens, UniProt P10635); assay: Inhibition of CYP2D6; type: ADME
# Sequence of Cytochrome P450 2D6 (P10635 whole entry): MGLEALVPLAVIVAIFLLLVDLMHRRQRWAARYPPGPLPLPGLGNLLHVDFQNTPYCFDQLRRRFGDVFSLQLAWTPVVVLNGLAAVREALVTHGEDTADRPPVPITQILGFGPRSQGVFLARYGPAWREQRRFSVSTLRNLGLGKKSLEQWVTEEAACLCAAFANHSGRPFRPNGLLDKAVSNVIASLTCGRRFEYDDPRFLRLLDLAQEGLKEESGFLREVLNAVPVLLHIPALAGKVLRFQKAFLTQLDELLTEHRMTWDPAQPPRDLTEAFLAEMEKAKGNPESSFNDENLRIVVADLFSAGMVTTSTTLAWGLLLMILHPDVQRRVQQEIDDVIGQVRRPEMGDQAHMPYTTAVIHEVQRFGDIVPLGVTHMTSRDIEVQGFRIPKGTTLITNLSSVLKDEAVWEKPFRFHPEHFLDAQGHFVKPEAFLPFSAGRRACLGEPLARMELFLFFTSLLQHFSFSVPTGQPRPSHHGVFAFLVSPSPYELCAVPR
# Mus musculus [2] = assay: Antialzheimer activity in transgenic mouse overexpressing APP Swedish FAD mutant assessed as reduction in amyloid beta-42 level in brain at 150 mg/kg, po after 4 hrs; type: functional; set-up: scale not given: the % may be the effect or the level left
# How it was run: (§1)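 Transgenic mice about 3 months old, overexpressing APP-Swe under the mouse Thy-1 promoter, were dosed orally. Brains were taken 4 h later and homogenized in 1% DEA. Brain Aβ42 was quantified by LP ECL, and brain compound exposure was measured by LC–MS/MS.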
# Mus musculus [3] = assay: Antialzheimer activity in transgenic mouse overexpressing APP Swedish FAD mutant assessed as reduction in amyloid beta-42 level in brain at 150 mg/kg, po after 7 hrs; type: functional; set-up: scale not given: the % may be the effect or the level left
# How it was run: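 Oral dosing was given to APP-Swe transgenic mice (Thy-1 promoter) about 3 months old. Brain homogenates in 1% DEA were analysed by LP ECL for Aβ42.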
# [4] = Fraction unbound in transgenic mouse overexpressing APP Swedish FAD mutant; type: ADME, organism-based; settings: in vivo
# Cytochrome P450 3A4 = Cytochrome P450 3A4 (Homo sapiens, UniProt P08684); assay: Inhibition of CYP3A4; type: ADME
# Sequence of Cytochrome P450 3A4 (P08684 whole entry): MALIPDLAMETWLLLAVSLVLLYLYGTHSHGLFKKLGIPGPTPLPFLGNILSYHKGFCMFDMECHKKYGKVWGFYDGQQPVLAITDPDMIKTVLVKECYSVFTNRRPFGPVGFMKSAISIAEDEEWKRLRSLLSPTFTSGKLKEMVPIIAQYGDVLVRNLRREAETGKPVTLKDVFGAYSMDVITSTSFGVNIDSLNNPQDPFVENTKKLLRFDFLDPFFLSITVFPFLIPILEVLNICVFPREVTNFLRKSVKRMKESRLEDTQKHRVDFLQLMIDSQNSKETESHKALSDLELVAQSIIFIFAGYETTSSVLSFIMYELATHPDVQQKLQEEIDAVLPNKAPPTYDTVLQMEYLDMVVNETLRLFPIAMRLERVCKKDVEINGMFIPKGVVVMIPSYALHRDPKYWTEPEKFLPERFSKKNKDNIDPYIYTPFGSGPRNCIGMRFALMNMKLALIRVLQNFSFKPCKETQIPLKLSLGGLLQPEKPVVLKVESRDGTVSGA
# Mus musculus [5] = assay: Antialzheimer activity in transgenic mouse overexpressing APP Swedish FAD mutant assessed as reduction in amyloid beta-42 level in brain at 100 mg/kg, po; type: functional; how it was run: as §1
# [6] = molecular target: Inosine-5'-monophosphate dehydrogenase 2 (Homo sapiens, UniProt P12268); assay: Inhibition of IMPDH2
# Gamma-secretase [7] = assay: Inhibition of gamma secretase in human H4 cells overexpressing human APP assessed as reduction in amyloid beta-40 secretion after 22 hrs; type: cell-based
# How it was run: (§2)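 Human H4 neuroglioma cells overexpressing human APP were plated at 30,000 cells/well in IMDM with 10% FCS and […] hygromycin B, and incubated 2 h at 37 °C, 5% CO2. Compounds were added as a ten-point 1:1 serial dilution series in FCS-free IMDM, with final Me2SO 0.4%, for 22 h at 37 °C. The culture supernatant was then assayed.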
# Gamma-secretase [8] = assay: Modulation of gamma secretase in human H4 cells overexpressing human APP assessed as increase in amyloid beta-38 secretion after 22 hrs; type: cell-based; how it was run: as §2
# [9] = molecular target: Gamma-secretase (Homo sapiens) (UniProt Q96BI3+Q9NZ42+Q8WW43+P49768+Q92542+P49810); assay: Modulation of gamma secretase in human H4 cells overexpressing human APP assessed as effect on total amyloid beta up to 20 uM after 22 hrs; type: cell-based; how it was run: as §2
# [10] = Modulation of gamma secretase in cell-based assay assessed as change in notch protein level up to 25 uM
# Mus musculus [11] = assay: Antialzheimer activity in transgenic mouse overexpressing APP Swedish FAD mutant assessed as reduction in amyloid beta-42 level in brain at 100 mg/kg, po after 4 hrs; type: functional, organism-based; set-up: dose 100 mg/kg; how it was run: as §1
# [12] = Inhibition of gamma secretase in rat primary neurons assessed as reduction in amyloid beta-42 secretion
# Mus musculus [13] = assay: Antialzheimer activity in transgenic mouse overexpressing APP Swedish FAD mutant assessed as reduction in amyloid beta-42 level in brain at 30 mg/kg, po; type: functional, organism-based; set-up: dose 30 mg/kg; how it was run: as §1
# [14] = Oral bioavailability in transgenic mouse overexpressing APP Swedish FAD mutant at 7.2 mg/kg; type: ADME, organism-based; settings: in vivo
# How it was run: (§3)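 Mouse pharmacokinetics used an iv dose of 0.7 mg/kg and a po dose of 7.2 mg/kg. Compound levels in plasma and brain were determined by LC–MS/MS over 0–24 h.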
# [15] = Plasma clearance in transgenic mouse overexpressing APP Swedish FAD mutant at 7.2 mg/kg, po and 0.7 mg/kg, iv; type: ADME, organism-based; how it was run: as §3
# [16] = Volume of distribution at steady state in transgenic mouse overexpressing APP Swedish FAD mutant at 7.2 mg/kg, po and 0.7 mg/kg, iv; type: ADME, organism-based; settings: in vivo, read-out: Vdss; how it was run: as §3
# [17] = Half life in transgenic mouse overexpressing APP Swedish FAD mutant at 7.2 mg/kg, po and 0.7 mg/kg, iv; type: ADME, organism-based; settings: in vivo; how it was run: as §3
# [18] = Ratio of drug level in brain to plasma in transgenic mouse overexpressing APP Swedish FAD mutant at 7.2 mg/kg, po and 0.7 mg/kg, iv; type: ADME, organism-based; settings: read-out: BPR; how it was run: as §3
# Mus musculus [19] = assay: Antialzheimer activity in po dosed transgenic mouse overexpressing APP Swedish FAD mutant assessed as reduction in amyloid beta-42 level in brain measured after 4 hrs; type: functional; how it was run: as §1
Compound,pIC50 (Gamma-secretase [1]),pIC50 (Cytochrome P450 2D6),also measured
Cc1cn(-c2ccc(Nc3nc4c(s3)CCCC4c3ccccc3)cc2C#N)cn1 (stereo not drawn),6.91,> 6.70,
Cc1cn(-c2ccc(Nc3nc4c(s3)CCCC4c3ccccc3)cc2C)cn1 (stereo not drawn),6.13,> 6.30,
COc1cc(Nc2nc(C)c(Cc3cccc(Cl)c3)s2)ccc1-n1cnc(C)c1,6.67,> 6.30,Activity (Mus musculus [2]): 47%; Activity (Mus musculus [3]): 22%; Fu [4]: < 0.1%
Cc1cn(-c2ccc(Nc3nc4c(s3)CCCC4c3ccccc3)cc2)cn1 (stereo not drawn),6.88,> 6.30,
c1ccc(C2CCCc3sc(Nc4ccc(-c5ccnnc5)cc4)nc32)cc1 (stereo not drawn),6.42,> 6.30,
Cc1cn(-c2ccc(Nc3nc4c(s3)CCCC4c3ccccc3)cc2C(F)(F)F)cn1 (stereo not drawn),< 5.90,> 6.30,
COc1cc(Nc2ncc(C(O)c3ccc(Cl)cc3)s2)ccc1-n1cnc(C)c1 (stereo not drawn),6.47,> 6.30,
COc1cc(Nc2nc3c(s2)CCCC3c2ccccc2)ccc1-c1nc(C)no1 (stereo not drawn),5.46,> 6.30,
Cc1ncc(-c2ccc(Nc3nc4c(s3)CCCC4c3ccccc3)cc2)o1 (stereo not drawn),6.88,> 6.30,
COc1ccc(Br)cc1-c1csc(Nc2ccc(-n3ccnc3)c(OC)c2)n1,6.10,> 6.30,pIC50 (Cytochrome P450 3A4): > 6.70
c1ccc(C2CCCc3sc(Nc4ccc(-c5ccncc5)cc4)nc32)cc1 (stereo not drawn),6.50,> 6.30,Activity (Mus musculus [5]): inactive
c1ccc(C2CCCc3sc(Nc4ccc(-n5cncn5)cc4)nc32)cc1 (stereo not drawn),5.26,> 6.30,
COc1cc(Nc2nc3c(s2)CCCC3c2ccccc2)ccc1-c1cnc(C)o1 (stereo not drawn),7.07,> 6.30,Activity (Mus musculus [5]): 47%
COc1cc(Nc2nc(C)c(Cc3cccc(Cl)c3)s2)ccc1-c1cnco1,6.09,> 6.30,pIC50 [6]: 6.40; pIC50 (Gamma-secretase [7]): 5.43; pEC50 (Gamma-secretase [8]): 5.82; Activity [9]: inactive; Activity [10]: inactive
COc1cc(Nc2nc3c(s2)CCCC3c2ccccc2)ccc1-c1cnc(C)s1 (stereo not drawn),6.60,> 6.30,Activity (Mus musculus [5]): inactive
Cc1nsc(-c2ccc(Nc3nc4c(s3)CCCC4c3ccccc3)cc2)n1 (stereo not drawn),6.19,> 6.30,
COc1cc(Nc2nc3c(s2)CCCC3c2ccccc2)ccc1C#N (stereo not drawn),5.47,> 6.30,

Compound,pIC50 (Gamma-secretase [1]),pIC50 (Cytochrome P450 2D6),also measured
COc1cc(Nc2nc3c(s2)CCCC3c2ccccc2)ccc1-c1cnn(C)c1 (stereo not drawn),6.61,> 6.30,Activity (Mus musculus [11]): inactive
COc1cc(Nc2nc(C(C)(C)c3ccc(Cl)cc3)cs2)ccc1-n1cnc(C)c1,6.87,> 6.30,
COc1ccc(Br)cc1-c1csc(Nc2ccc(-n3cnc(C)c3)c(OC)c2)n1,6.05,> 6.30,pIC50 (Cytochrome P450 3A4): 5.66
COc1cc(/C=C2\CCCN([C@@H](C)c3ccc(F)cc3)C2=O)ccc1-n1cnc(C)c1,,,pIC50 [12]: 7.38
Cc1cc(-c2ccc(Nc3nc4c(s3)CCCC4c3ccccc3)cc2)nc(C)n1 (stereo not drawn),6.32,> 6.30,
COc1ccc(Br)cc1-c1csc(Nc2ccc(-n3cnc(C)c3)cc2)n1,6.06,> 6.30,pIC50 (Cytochrome P450 3A4): 5.92
Cc1cn(-c2ccc(Nc3nc4c(s3)CCCC4c3ccccc3)cc2O)cn1 (stereo not drawn),6.68,> 6.30,
Cc1cn(-c2ccc(Nc3nc4c(s3)CCCC4c3ccccc3)cc2F)cn1 (stereo not drawn),7.28,> 6.30,
Cc1ncc(C)c(-c2ccc(Nc3nc4c(s3)CCCC4c3ccccc3)cc2)n1 (stereo not drawn),5.54,> 6.30,
COc1cc(Nc2nc3c(s2)CCCC3c2ccccc2)ccc1-n1cnc(C)c1 (stereo not drawn),7.36,> 6.70,Activity (Mus musculus [13]): Active; bioavailability [14]: 25%; clearance [15]: 18.3 mL/min/kg; Vd [16]: 4.6 L/kg; half-life [17]: 2.5 h; Kp [18]: 0.4; ED50 (Mus musculus [19]): 40 mg/kg
Cc1cn(-c2ccc(Nc3nc4c(s3)CCCC4c3ccccc3)cc2Cl)cn1 (stereo not drawn),6.17,> 6.70,
COc1ccc(Br)cc1-c1csc(Nc2ccc(-n3ccnc3)cc2)n1,< 5.30,> 6.30,pIC50 (Cytochrome P450 3A4): > 6.70
COc1cc(Nc2nc3c(s2)CCCC3c2ccccc2)ccc1-c1nnc(C)o1 (stereo not drawn),6.00,> 6.30,
Cc1nc(C)c(-c2ccc(Nc3nc4c(s3)CCCC4c3ccccc3)cc2)o1 (stereo not drawn),6.90,> 6.30,
COc1cc(N(Cc2ccccc2)c2nc(C)c(Cc3ccc(Cl)cc3)s2)ccc1-n1cnc(C)c1,< 4.40,> 6.30,
COc1cc(Nc2nc3c(s2)CCCC3c2ccccc2)ccc1-c1sc(C)nc1C (stereo not drawn),6.67,> 6.30,
